Reference: ChEMBL document CHEMBL1275278, “Synthesis and pharmacological evaluation of clubbed isopropylthiazole derived triazolothiadiazoles, triazolothiadiazines and mannich bases as potential antimicrobial and antitubercular agents” (Eur J Med Chem, 2010)
Values after ≈ are worked out from the molar mass of the structure shown.

What was measured:
Pseudomonas aeruginosa = assay: Antibacterial activity against Pseudomonas aeruginosa ATCC 10145 after 24 hrs by broth microdilution method; assay type: functional; conditions: ATCC 10145, 24 h
How it was run: (§1)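 Broth dilution in Mueller-Hinton broth. Tubes inoculated at 10⁵ cfu/mL and incubated 37 °C for 24 h. MIC taken as lowest concentration completely inhibiting growth. Media and media-plus-DMSO growth controls; ciprofloxacin and norfloxacin as reference standards.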

Candida tropicalis = assay: Antifungal activity against Candida tropicalis ATCC 1369 after 24 hrs by broth microdilution method; assay type: functional; conditions: ATCC 1369, 24 h
[1] = tested on: Mycobacterium tuberculosis; assay: Antimycobacterial activity against Mycobacterium tuberculosis H37Rv after 21 days by broth dilution assay; assay type: functional; conditions: 504 h
How it was run: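 Frozen culture in Middlebrook 7H9 broth with 10% albumin-dextrose-catalase and 0.2% glycerol, thawed and diluted in broth to 10⁵ cfu/mL. Compounds dissolved in DMSO, twofold diluted in broth; final DMSO 1.3%. Tubes inoculated, incubated at 37 °C. Growth compared visually against drug-free and drug- and inoculum-free controls and isoniazid. MIC = lowest concentration inhibiting ≥99% of the starting bacterial population.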

Klebsiella pneumoniae = assay: Antibacterial activity against Klebsiella pneumoniae ATCC 10031 after 24 hrs by broth microdilution method; assay type: functional; conditions: ATCC 10031, 24 h; how it was run: as §1
Escherichia coli = assay: Antibacterial activity against Escherichia coli ATCC 10536 after 24 hrs by broth microdilution method; assay type: functional; conditions: ATCC 10536, 24 h; how it was run: as §1
A549 = assay: Cytotoxicity against human A549 cells assessed as cell viability at 250 uM by MTT assay; assay type: cell-based; conditions: a549, 250 µM
How it was run: (§2)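 A549 lung adenocarcinoma cells grown with fetal bovine serum. Compounds held as 10 mM DMSO stocks at −20 °C and diluted in culture medium before treatment (50–250 µM). Viability read by MTT assay against untreated cells and DMSO vehicle control. Two experiments, each with triplicate readings.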

Enterococcus faecalis = assay: Antibacterial activity against Streptococcus faecalis ATCC 14506 after 24 hrs by broth microdilution method; assay type: functional; conditions: ATCC 14506, 24 h; how it was run: as §1
Bacillus subtilis = assay: Antibacterial activity against Bacillus subtilis ATCC 60511 after 24 hrs by broth microdilution method; assay type: functional; conditions: ATCC 60511, 24 h; how it was run: as §1
Staphylococcus aureus = assay: Antibacterial activity against Staphylococcus aureus ATCC 11632 after 24 hrs by broth microdilution method; assay type: functional; conditions: ATCC 11632, 24 h; how it was run: as §1
Saccharomyces cerevisiae = assay: Antifungal activity against Saccharomyces cerevisiae ATCC 9763 after 24 hrs by broth microdilution method; assay type: functional; conditions: ATCC 9763, 24 h
Aspergillus niger = assay: Antifungal activity against Aspergillus niger ATCC 6275 after 24 hrs by broth microdilution method; assay type: functional; conditions: ATCC 6275, 24 h
[2] = Cytotoxicity against human A549 cells assessed as cell viability at 250 uM by MTT assay relative to control; assay type: cell-based; conditions: read-out: Activity; how it was run: as §2

Compound	MIC (Pseudomonas aeruginosa) [mg/L]	MIC (Candida tropicalis) [mg/L]	MIC [1] [mg/L]	MIC (Klebsiella pneumoniae) [mg/L]	MIC (Escherichia coli) [mg/L]	Activity (A549)	MIC (Enterococcus faecalis) [mg/L]	MIC (Bacillus subtilis) [mg/L]	MIC (Staphylococcus aureus) [mg/L]	MIC (Saccharomyces cerevisiae) [mg/L]	MIC (Aspergillus niger) [mg/L]	viability at 250 µM [2] [%]
CC(C)c1csc(-c2nnc3n2NC(c2ccc(F)cc2F)S3)n1 (stereo not given)	16 (≈ 43.8 µM)	125 (≈ 342 µM)	4 (≈ 10.9 µM)	31.2 (≈ 85.5 µM)	16 (≈ 43.8 µM)	Toxic	4 (≈ 10.9 µM)	4 (≈ 10.9 µM)	8 (≈ 21.9 µM)	62.5 (≈ 171 µM)	31.2 (≈ 85.5 µM)	–
COc1ccc(C2=Nn3c(nnc3-c3nc(C(C)C)cs3)SC2)cc1	8 (≈ 21.5 µM)	31.2 (≈ 84.1 µM)	4 (≈ 10.8 µM)	16 (≈ 43.1 µM)	16 (≈ 43.1 µM)	–	4 (≈ 10.8 µM)	8 (≈ 21.5 µM)	8 (≈ 21.5 µM)	16 (≈ 43.1 µM)	16 (≈ 43.1 µM)	50
CC(C)c1csc(-c2nn(CN3CCN(C)CC3)c(=S)n2/N=C/c2ccc(N(C)C)cc2)n1	31.2 (≈ 64.5 µM)	31.2 (≈ 64.5 µM)	4 (≈ 8.25 µM)	4 (≈ 8.25 µM)	16 (≈ 33 µM)	–	4 (≈ 8.25 µM)	8 (≈ 16.5 µM)	31.2 (≈ 64.5 µM)	16 (≈ 33 µM)	8 (≈ 16.5 µM)	50
CC(C)c1csc(-c2nn(CN3CCOCC3)c(=S)o2)n1	16 (≈ 49 µM)	31.2 (≈ 95.7 µM)	31.2 (≈ 95.7 µM)	31.2 (≈ 95.7 µM)	31.2 (≈ 95.7 µM)	–	16 (≈ 49 µM)	16 (≈ 49 µM)	31.2 (≈ 95.7 µM)	31.2 (≈ 95.7 µM)	62.5 (≈ 191 µM)	–
Cc1ccc(C2=Nn3c(nnc3-c3nc(C(C)C)cs3)SC2)cc1	8 (≈ 22.5 µM)	31.2 (≈ 87.9 µM)	16 (≈ 45 µM)	8 (≈ 22.5 µM)	8 (≈ 22.5 µM)	–	31.2 (≈ 87.9 µM)	31.2 (≈ 87.9 µM)	16 (≈ 45 µM)	62.5 (≈ 176 µM)	31.2 (≈ 87.9 µM)	–
CC(C)c1csc(-c2nn(CN3CCOCC3)c(=S)n2/N=C/c2ccc(N(C)C)cc2)n1	31.2 (≈ 66.3 µM)	31.2 (≈ 66.3 µM)	16 (≈ 33.9 µM)	31.2 (≈ 66.3 µM)	31.2 (≈ 66.3 µM)	–	31.2 (≈ 66.3 µM)	16 (≈ 33.9 µM)	16 (≈ 33.9 µM)	62.5 (≈ 133 µM)	16 (≈ 33.9 µM)	–
COc1ccc(C(=O)Nn2c(-c3nc(C(C)C)cs3)n[nH]c2=S)cc1	8 (≈ 21.3 µM)	8 (≈ 21.3 µM)	16 (≈ 42.6 µM)	16 (≈ 42.6 µM)	8 (≈ 21.3 µM)	–	125 (≈ 333 µM)	62.5 (≈ 166 µM)	62.5 (≈ 166 µM)	4 (≈ 10.7 µM)	16 (≈ 42.6 µM)	50
CC(C)c1csc(-c2nnc3n2NC(c2ccc(N(C)C)cc2)S3)n1 (stereo not given)	62.5 (≈ 168 µM)	31.2 (≈ 83.9 µM)	4 (≈ 10.7 µM)	125 (≈ 336 µM)	62.5 (≈ 168 µM)	–	31.2 (≈ 83.9 µM)	62.5 (≈ 168 µM)	16 (≈ 43 µM)	31.2 (≈ 83.9 µM)	31.2 (≈ 83.9 µM)	–
COc1cc(/C=N/n2c(-c3nc(C(C)C)cs3)nn(CN3CCN(C)CC3)c2=S)cc(OC)c1OC	31.2 (≈ 58.8 µM)	62.5 (≈ 118 µM)	8 (≈ 15 µM)	16 (≈ 30.1 µM)	8 (≈ 15 µM)	–	8 (≈ 15 µM)	4 (≈ 7.52 µM)	16 (≈ 30.1 µM)	125 (≈ 235 µM)	16 (≈ 30.1 µM)	50
CC(C)c1csc(-c2nnc3sc(S)nn23)n1	31.2 (≈ 110 µM)	8 (≈ 28.2 µM)	31.2 (≈ 110 µM)	31.2 (≈ 110 µM)	62.5 (≈ 221 µM)	–	31.2 (≈ 110 µM)	16 (≈ 56.5 µM)	125 (≈ 441 µM)	16 (≈ 56.5 µM)	16 (≈ 56.5 µM)	–
CC(C)c1csc(-c2nn(CN3CCN(C)CC3)c(=S)o2)n1	16 (≈ 47.1 µM)	31.2 (≈ 92 µM)	16 (≈ 47.1 µM)	16 (≈ 47.1 µM)	31.2 (≈ 92 µM)	–	31.2 (≈ 92 µM)	31.2 (≈ 92 µM)	62.5 (≈ 184 µM)	62.5 (≈ 184 µM)	16 (≈ 47.1 µM)	–
CC(C)c1csc(-c2nnc3n2N=C(c2ccc(O)cc2)CS3)n1	62.5 (≈ 175 µM)	31.2 (≈ 87.4 µM)	125 (≈ 350 µM)	16 (≈ 44.8 µM)	31.2 (≈ 87.4 µM)	–	31.2 (≈ 87.4 µM)	31.2 (≈ 87.4 µM)	62.5 (≈ 175 µM)	16 (≈ 44.8 µM)	31.2 (≈ 87.4 µM)	–
COc1ccc(/C=N/n2c(-c3nc(C(C)C)cs3)nn(CN3CCN(C)CC3)c2=S)cc1	16 (≈ 33.9 µM)	31.2 (≈ 66.3 µM)	16 (≈ 33.9 µM)	31.2 (≈ 66.3 µM)	31.2 (≈ 66.3 µM)	–	16 (≈ 33.9 µM)	8 (≈ 17 µM)	31.2 (≈ 66.3 µM)	16 (≈ 33.9 µM)	31.2 (≈ 66.3 µM)	–
CC(C)c1csc(-c2nnc3n2NC(c2ccc(O)cc2)S3)n1 (stereo not given)	62.5 (≈ 181 µM)	125 (≈ 362 µM)	125 (≈ 362 µM)	62.5 (≈ 181 µM)	62.5 (≈ 181 µM)	–	62.5 (≈ 181 µM)	31.2 (≈ 90.5 µM)	62.5 (≈ 181 µM)	62.5 (≈ 181 µM)	125 (≈ 362 µM)	–
